From PubChem BioAssay
Rows were chosen to be rich in hits. Some 9.6% of all compounds tested hit in one or more screens of this group.
APP 5UTR inh = APP translation inhibition; SH-SY5Y APP 5'UTR-luciferase reporter, luminescence; AID 1285; inhibition, % at 2 µM; hit rate 0.82% among 190,000;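 active means inhibition above a set limit, derived from the sample mean plus 3 SD, cut at about 45% in these data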
Lmaj promast = inhibitors of Leishmania major promastigote growth; AID 1063; hit rate 9% among 200,000; inhibition, % at 10 µM; Leishmania major promastigotes, resazurin fluorescence viability; in the data active means inhibition above about 50%;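 further: promastigotes grown with compound for 44 hours at 28 °C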
b-catenin transl = modulators of beta-catenin nuclear translocation; hit rate 0.3% among 190,000; HeLa beta-catenin nuclear translocation, immunofluorescence imaging; nuclear translocation activity, % at 5 µM;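 active means nuclear translocation activity above 50% at 5 µM, with a well cell count of 50 or more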;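 further: per-cell ratio of nuclear to cytoplasmic median beta-catenin stain intensity; plate controls were DMSO negative control for no effect and GSK-3 inhibitor IX positive control for full effect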
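assay system = human HeLa cells, endogenous beta-catenin | times = compound treatment 24 h, 37°C, 5% CO2 | detection = Anti-beta-catenin immunofluorescence on PFA-fixed, Triton-permeabilized cells, DAPI nuclei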
BaF3 tox = reduces parental Ba/F3 cell viability, JAK2V617F counter-screen | inhibition, % at 5.6 µM | hit rate 1.1% among 220,000 | AID 1486 | CellTiter-Glo ATP luminescence;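 active means inhibition above a per-campaign cutoff, the mean inhibition of all tested compounds plus 3 SD, cut at about 27% in these data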;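 further: 0% = DMSO wells and 100% = JAK Inhibitor I control wells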
Ba/F3 V617F tox = loss of viability in JAK2V617F-driven Ba/F3 cells; Ba/F3 EpoR-JAK2V617F viability, ATP luminescence; inhibition, % at 5.6 µM; hit rate 1.1% among 220,000; AID 1446;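 active means inhibition above the campaign mean plus 3 SD over all tested compounds, cut at about 24% in these data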;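 further: cytokine-independent growth of Ba/F3 cells driven by EpoR plus mutant JAK2; 0% = DMSO-treated cells and 100% = JAK inhibitor I control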
MT stabilizer = stabilizes microtubules in HeLa cells | AID 2205 | % tubulin-high responders, % at 10 µM | hit rate 0.83% among 200,000 | HeLa tubulin immunostaining HCS, 24 h; share of cells brighter than vehicle mean+2SD;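 active means plate Z-score above 3 for both tubulin-high and condensed-nucleus cell shares, with cell loss under 80%, at 10 µM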;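 further: anti alpha tubulin signal scored within the nucleus-defined area of each cell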
* marks the source's active call; other numbers are inactive results; x = not tested or not shown.

SMILES | APP 5UTR inh | Lmaj promast | b-catenin transl | BaF3 tox | Ba/F3 V617F tox | MT stabilizer
CC1c2[nH]c3ccccc3c2CCN1C(=O)Nc1ccccc1 (stereo not drawn) | 11 | 14 | 5 | 6 | -5 | 43*
Cc1cccc(OCc2n(CC(=O)OC3CC(C)CCC3C(C)C)c3ccccc3[n+]2C)c1 (stereo not drawn) | -32 | 100* | 8 | 88* | 101* | 67
Cc1[nH]c2ccccc2c1CN1CCN(c2ccccn2)CC1 | x | x | 2 | -4 | 1 | x
CCOC(=O)c1c(-c2ccc(OC)c(OC)c2)csc1NC(=O)C1CCCO1 (stereo not drawn) | 9 | 100* | -2 | 4 | 6 | 4
O=c1c(Br)c(Br)cnn1-c1ccccc1 | 96* | 101* | -1 | 50* | 101* | 7
CCc1ccc(NC(=S)NC2CCN(Cc3ccccc3)CC2)cc1 | -4 | 96* | 1 | 1 | -2 | 4
CCN(CC)S(=O)(=O)c1ccc(OC)c(NC(=O)Cc2cccs2)c1 | -13 | 3 | 0 | 8 | 1 | 1
Cc1ccccc1CN1CCN(S(=O)(=O)c2ccc(F)cc2)CC1 | 34 | 40 | -1 | 3 | -3 | 4
Fc1ccc(NC(=S)Nc2ccccc2N2CCOCC2)cc1Cl | -17 | 9 | 0 | 5 | 1 | 3
COc1ccccc1-[n+]1c(C)cc(/C=C2\Sc3ccccc3N2C)cc1C | x | x | 14 | 96* | 99* | x
COc1ccc(C2=NN(C(=O)CSc3nc4ccccc4s3)C(c3ccc(F)cc3)C2)cc1 (stereo not drawn) | 81* | 13 | 1 | -3 | -7 | 4
Cc1ccc(CNc2nc(N)c([N+](=O)[O-])c(NCc3ccccc3)n2)cc1 | 10 | 70* | 1 | 8 | 4 | 3
CN(C1=C(N2CCCCC2)C(=O)c2ccccc2C1=O)c1ccccc1 | -4 | 65* | 1 | 65* | 26* | 2
CN(C)c1ccc(N=Nc2ccccc2C(=O)OCC(=O)NC2CCCC2)cc1 | -10 | 7 | 0 | 2 | -3 | 3
O=S(=O)(NCC(c1cccnc1)N1CCOCC1)c1cccs1 (stereo not drawn) | -2 | -7 | 1 | 5 | 3 | 4
O=C(Nc1nc2n(n1)C(c1ccc(Cl)cc1)CC(c1ccc(Cl)cc1)N2)c1ccco1 (stereo not drawn) | 10 | 76* | -1 | 0 | -2 | 5
Cc1cc(C)c2nc(N3CCCC(C(=O)NCCCN4CCOCC4)C3)sc2c1 (stereo not drawn) | 2 | 2 | -1 | 5 | 3 | 1
CC1=Nc2cc(C(=O)NCCCOC(C)C)ccc2Sc2ccccc21 | 1 | 0 | 15 | 4 | 1 | 24*
CCn1ncc(/C=N\NC(=O)c2csc3ccccc23)c1C | 40 | 62* | 129* | 2 | -2 | 48*
CC(C)Oc1ccc(-c2nc(NCC3CCCO3)c3ccccc3n2)cc1 (stereo not drawn) | x | x | 1 | 5 | 2 | x
CCc1ccccc1NC(=S)/N=C(\N)Nc1nc(C)c2cc(C)ccc2n1 | -11 | 18 | 10 | 55* | 54* | 23*
COc1ccc(C(C(=O)NC2CCCCC2)N(C(=O)CCl)c2ccc(C)cc2)cc1 (stereo not drawn) | 6 | 91* | 1 | 5 | 1 | 5
COc1cccc(NC(=S)N(CCCN2CCCC2)Cc2cccn2Cc2ccc(Cl)cc2)c1 | -12 | 91* | 0 | 15 | 21 | 4
OCCC1CN(Cc2cc(F)ccc2-n2cccn2)CCN1Cc1ccc(F)cc1 (stereo not drawn) | x | x | 1 | -2 | 0 | x
CSCCC(NS(=O)(=O)c1cccs1)C(=O)NCc1cccs1 (stereo not drawn) | 47* | -2 | 2 | 5 | -2 | 5
SMILES | APP 5UTR inh | Lmaj promast | b-catenin transl | BaF3 tox | Ba/F3 V617F tox | MT stabilizer
COc1ccc(-c2nc(NC(=O)C3CCN(c4nc5ccccc5o4)CC3)sc2C)cc1 | 11 | 79* | -1 | 11 | 3 | 3
CN(C)S(=O)(=O)c1ccc(C(=O)NNc2nc(-c3ccccc3)c3cc(Br)ccc3n2)cc1 | 22 | 71* | -4 | 8 | 4 | 2
Cc1c(=O)n(OCc2c(F)cccc2F)c2ccccc2[n+]1[O-] | 18 | -4 | x | 4 | -2 | 4
O=C(N/N=C/c1ccccn1)c1ccc(N/N=C/c2ccccn2)cc1 | -48 | -12 | 1 | 10 | -1 | 4
O=C(O)C1=C(C(=O)Nc2cc(C(F)(F)F)ccc2Cl)CCCC1 | 10 | -4 | 0 | 5 | -1 | 2
COc1ccccc1N(C)S(=O)(=O)c1ccc(C(=O)NC(C)c2ccccc2)cc1 (stereo not drawn) | x | x | 0 | 6 | 2 | x
COc1cccc(/C=C/C(=O)OCC(=O)Nc2cccc(S(=O)(=O)N3CCOCC3)c2)c1OC | -6 | -5 | -1 | 9 | 1 | 4
CCCN1C=CC(=C2C(=O)c3ccccc3C2=O)C=C1 | 81* | 11 | x | 21 | 18 | 4
CCCCOc1ccc(OCCCN2CCOCC2)cc1 | 11 | 100* | 1 | 2 | 6 | 7
COCc1cc(Sc2ccc(Cl)cc2)nc(C)n1 | 2 | -7 | 0 | 6 | 2 | 2
N#CCCN(C(=O)COc1ccc(Br)cc1F)c1ccc(F)cc1 | -2 | -1 | -2 | 6 | 1 | 4
O=C(CN1CCN(Cc2ccc3c(c2)OCO3)CC1)N1CCc2[nH]c3ccc(F)cc3c2C1 | 6 | 99* | 0 | 6 | 1 | 4
COc1ccccc1NC(=O)Nc1ccc(Cl)c(S(=O)(=O)Nc2ccccc2OC)c1 | -7 | 99* | -1 | 7 | 0 | 2
CCN(CC)S(=O)(=O)c1ccc(N2CCOCC2)c(NC(=O)Cc2ccccc2F)c1 | -1 | 71* | -3 | 4 | -3 | 2
CC(=O)c1cccc(CN2CCN(Cc3ccccc3)C(CCO)C2)c1 (stereo not drawn) | 2 | 18 | 1 | 0 | -2 | 10
CCCOc1ccc(CSc2nnc(CCC)n2N)cc1 | -7 | 1 | -3 | 5 | 3 | 4
O=C(Nc1ccccc1F)c1ccc(Br)o1 | -7 | -5 | x | 5 | 0 | 2
CCCC(=O)Nc1ccc(C=C(C(C)=O)C(C)=O)cc1 | x | x | -1 | -1 | -3 | x
O=C(NCCn1cc(SCc2ccc(F)cc2)c2ccccc21)c1ccccc1F | -9 | 95* | 0 | 8 | 0 | 2
O=C(Nc1ccccc1)c1cc(N2CCOCC2)nc2ccccc12 | 0 | 12 | 0 | 6 | 0 | 2
CCC(=O)OCCNc1cc(Sc2nc3ccccc3[nH]2)c2nonc2c1[N+](=O)[O-] | 70* | 38 | -1 | 1 | 9 | 2
c1ccc(-c2ccccc2OCCCCN2CCCCCC2)cc1 | 2 | 99* | -4 | 10 | 1 | 4
Cc1cccn2c(=O)c3cc(C(=O)N(C)C)n(C)c3nc12 | 2 | 87* | -2 | 1 | -4 | 1
COc1ccc(CCNC(=S)NC2CCN(Cc3ccccc3)CC2)cc1 | 3 | 74* | -2 | 8 | 0 | 4
